In ChEMBL document CHEMBL1136011, “Nitric oxide releasing morpholine derivatives as hypolipidemic and antioxidant agents” (J Med Chem, 2002):

Key:
[1] = tested on: Rattus norvegicus; test: Hypolipidemic activity as percentage decrease in plasma levels of the triglyceride at 56 uM/kg administered intraperitoneally in rats; assay type: functional
Summary of the method: (§1)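 Hyperlipidemia induced in rats by Triton WR 1339 (200 mg/kg ip, aqueous solution). 1 h later, test agent 56 μmol/kg in saline given ip; controls receive saline alone. Blood is drawn from the aorta 24 h after Triton, and plasma total cholesterol, LDL-cholesterol and triglyceride are determined. Groups of four to six rats; Student's t-test.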

[2] = tested on: Rattus norvegicus; test: Hypolipidemic activity as percentage decrease in plasma levels of the cholesterol at 56 uM/kg administered intraperitoneally in rats; assay type: functional; summary of the method: as §1
[3] = tested on: Rattus norvegicus; test: Hypolipidemic activity as percentage decrease in plasma levels of the LDL-cholesterol at 56 uM/kg administered intraperitoneally in rats; assay type: functional; summary of the method: as §1
[4] = In vitro percentage release of nitric oxide.
Summary of the method: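 Nitric oxide release measured spectrophotometrically at 540 nm with a commercial kit. Determinations at least in duplicate.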

[5] = tested on: Rattus norvegicus; test: Hypolipidemic activity as percentage decrease in plasma levels of the triglyceride at 168 administered perorally in rats; assay type: functional
Summary of the method: (§2)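 Test agent 168 μmol/kg given orally to rats 3 h before Triton WR 1339 (200 mg/kg ip, aqueous solution). Blood is drawn from the aorta 24 h after Triton, and plasma total cholesterol, LDL-cholesterol and triglyceride are determined. Groups of four to six rats; Student's t-test.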

[6] = tested on: Rattus norvegicus; test: Hypolipidemic activity as percentage decrease in plasma levels of the LDL-cholesterol at 168 administered perorally in rats; assay type: functional; summary of the method: as §2
[7] = tested on: Rattus norvegicus; test: Hypolipidemic activity as percentage decrease in plasma levels of the cholesterol at 168 administered perorally in rats; assay type: functional; summary of the method: as §2

O=[N+]([O-])OCCCOC1(c2ccc(-c3ccccc3)cc2)CN2CCCCC2CO1 (stereo not drawn)
Decrease [1]: 37%
Decrease [2]: 20%
Decrease [3]: 25%
% release of nitric oxide [4]: 4.6%

CC(C)(Sc1cc(C(C)(C)C)c(O)c(C(C)(C)C)c1)Sc1cc(C(C)(C)C)c(O)c(C(C)(C)C)c1 [PROBUCOL]
Decrease [1]: 11%
Decrease [2]: 18%
Decrease [3]: 18%

CN1CCOC(OCCCO[N+](=O)[O-])(c2ccc(-c3ccccc3)cc2)C1 (stereo not drawn)
Decrease [5]: 54%
Decrease [1]: 85%
Decrease [6]: 36%
Decrease [2]: 63%
Decrease [3]: 47%
% release of nitric oxide [4]: 17.3%
Decrease [7]: 40%

CC(=O)N[C@@H](C(=O)O)C(C)(C)SN=O
% release of nitric oxide [4]: 56.7%

CN1CC(OCCCO[N+](=O)[O-])(c2ccc(-c3ccccc3)cc2)OC2CCCCC21 (stereo not drawn)
Decrease [1]: 38%
Decrease [2]: 23%
Decrease [3]: 1%
% release of nitric oxide [4]: 1%

CN1CCOC(OCCCO[N+](=O)[O-])(c2ccccc2)C1 (stereo not drawn)
Decrease [1]: 45%
Decrease [2]: 20%
Decrease [3]: 43%
% release of nitric oxide [4]: 27.2 µM µM-1
